According to PMC3404467 (Journal of Medicinal Chemistry, 2012):

Key:
hNPFF1R [1] = molecular target: T1, hNPFF1R (Homo sapiens, UniProt Q9GZQ6); assay: IP accumulation assay, wt hNPFF1R in COS-7 cells with chimeric G-protein; format: cell-based; conditions: for functional behaviour at NPFF1R: IP accumulation assays; for functional behaviour at NPFF1R / IP accumulation at NPFF1R: wt NPFF1R; for x-fold: wt hNPFF1R, EC50(compound)/EC50(endogenous ligand NPVF at wt); for IP accumulation at NPFF1R: at 10 μM
T1 sequence (Q9GZQ6 whole entry): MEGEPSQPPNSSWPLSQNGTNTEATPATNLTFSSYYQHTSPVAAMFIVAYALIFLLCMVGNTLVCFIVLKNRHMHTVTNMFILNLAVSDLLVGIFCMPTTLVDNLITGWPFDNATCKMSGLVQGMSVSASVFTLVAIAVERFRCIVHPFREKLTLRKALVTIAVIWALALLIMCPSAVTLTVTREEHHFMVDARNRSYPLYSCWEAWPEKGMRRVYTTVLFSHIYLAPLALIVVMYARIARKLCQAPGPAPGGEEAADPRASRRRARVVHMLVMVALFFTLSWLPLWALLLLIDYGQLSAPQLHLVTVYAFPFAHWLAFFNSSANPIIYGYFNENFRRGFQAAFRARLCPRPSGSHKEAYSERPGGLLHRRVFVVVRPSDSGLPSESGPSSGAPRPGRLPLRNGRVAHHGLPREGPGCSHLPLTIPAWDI

human NPFF2 receptor = human NPFF2 receptor (Homo sapiens, UniProt Q9Y5X5); assay: IP accumulation assay, wt hNPFF2R in COS-7 cells with chimeric G-protein; format: cell-based; conditions: for functional behaviour at NPFF2R: IP accumulation assays, wt NPFF2R; for x-fold: wt hNPFF2R, EC50(compound)/EC50(NPFF at wt)
Chain of human NPFF2 receptor (Q9Y5X5 whole entry): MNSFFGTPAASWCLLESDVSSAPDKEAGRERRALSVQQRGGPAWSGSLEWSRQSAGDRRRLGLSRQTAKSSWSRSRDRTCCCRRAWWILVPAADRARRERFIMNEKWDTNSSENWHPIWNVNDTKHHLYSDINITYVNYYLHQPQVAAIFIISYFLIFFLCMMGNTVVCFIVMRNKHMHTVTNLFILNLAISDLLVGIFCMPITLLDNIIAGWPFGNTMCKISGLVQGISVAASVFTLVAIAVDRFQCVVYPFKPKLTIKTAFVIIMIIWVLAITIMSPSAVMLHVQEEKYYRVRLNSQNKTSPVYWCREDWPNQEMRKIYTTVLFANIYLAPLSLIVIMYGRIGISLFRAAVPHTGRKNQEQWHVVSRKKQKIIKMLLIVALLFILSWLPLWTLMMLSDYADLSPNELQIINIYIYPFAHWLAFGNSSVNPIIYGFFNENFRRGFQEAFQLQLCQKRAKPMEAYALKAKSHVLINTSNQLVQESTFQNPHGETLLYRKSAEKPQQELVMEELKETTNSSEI

COS-7 cells = assay: Resazurin-based cell viability assay; set-up: species or system African Green Monkey; conditions: 2 h incubation, at high compound concentrations
Method in brief: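 COS-7 cells seeded 30,000/well, grown to subconfluency, exposed 2 h to varying concentrations in DMEM (4.5 g/L glucose, L-glutamine, 10% heat-inactivated FCS). Controls were 70% EtOH for 10 min and FCS medium. Cells were washed twice in serum-free medium, then given 10% resazurin in serum-free medium for 2 h at 37°C. Resorufin fluorescence was read at ex 550/em 595 nm. Two independent experiments, triplicates; IC50 derived.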

Y^7.35A_hNPFF2R = Y^7.35A_hNPFF2R (Homo sapiens, UniProt Q9Y5X5, Y417A); assay: IP accumulation assay, Y^7.35A mutant of hNPFF2R; format: cell-based; conditions: Y^7.35A hNPFF2R; ratio to EC50 of NPFF at wt
Chain of Y^7.35A_hNPFF2R (Q9Y5X5 whole entry Y417A): as the sequence (Q9Y5X5 whole entry) above, with Y417A counted along it

Y^5.38A hNPFF2 receptor = Y^5.38A hNPFF2 receptor (Homo sapiens, UniProt Q9Y5X5, Y321A); assay: IP accumulation assay, Y^5.38A mutant of hNPFF2R; format: cell-based; conditions: Y^5.38A hNPFF2R; ratio to EC50 of NPFF at wt
Chain of Y^5.38A hNPFF2 receptor (Q9Y5X5 whole entry Y321A): as the sequence (Q9Y5X5 whole entry) above, with Y321A counted along it

Y^7.33A_hNPFF2R = Y^7.33A_hNPFF2R (Homo sapiens, UniProt Q9Y5X5, Y415A); assay: IP accumulation assay, Y^7.33A mutant of hNPFF2R; format: cell-based; conditions: Y^7.33A hNPFF2R; ratio to EC50 of NPFF at wt
Chain of Y^7.33A_hNPFF2R (Q9Y5X5 whole entry Y415A): as the sequence (Q9Y5X5 whole entry) above, with Y415A counted along it

hNPFF1R [2] = molecular target: T1, hNPFF1R; assay: Antagonism: NPVF concentration-response curves; format: cell-based; conditions: against NPVF
[3] = rats, spinal nerve ligation; cited from earlier work
D^6.59A_hNPFF2R = D^6.59A_hNPFF2R (Homo sapiens, UniProt Q9Y5X5, D400A); assay: IP accumulation assay, D^6.59A mutant of hNPFF2R; format: cell-based; conditions: D^6.59A hNPFF2R; ratio to EC50 of NPFF at wt
Chain of D^6.59A_hNPFF2R (Q9Y5X5 whole entry D400A): as the sequence (Q9Y5X5 whole entry) above, with D400A counted along it

hNPFF2R = conditions: cited from earlier work
hNPFF1R [4] = molecular target: T1, hNPFF1R; conditions: CHO-hNPFF1R cells, up to 10 μM; cited from earlier work

Row | Compound | functional behaviour at NPFF1R (hNPFF1R [1]) | x-fold (hNPFF1R [1]) | functional behaviour at NPFF2R (human NPFF2 receptor) | x-fold (human NPFF2 receptor) | cytotoxicity (relative cell viability) (COS-7 cells) | EC50 (human NPFF2 receptor) | x-fold (Y^7.35A_hNPFF2R) | x-fold (Y^5.38A hNPFF2 receptor) | IP accumulation at NPFF1R (hNPFF1R [1]) | x-fold (Y^7.33A_hNPFF2R) | Schild plot slope (hNPFF1R [2]) | antinociceptive effect on mechanical allodynia [3] | x-fold (D^6.59A_hNPFF2R) | effect on stimulation of [^35S]GTPγS binding (hNPFF2R; hNPFF2R membranes, up to 100 μM) | right-shift of concentration-effect curves of NPFF (hNPFF2R; in the presence of high concentrations of RF9) | activity in cAMP accumulation assay (hNPFF1R [4])
1 | N=C(N)N/N=C/c1ccc(Br)c(Br)c1 [AC-093] | partial agonists | 310 fold | full agonists | 1291 fold | cytotoxic effect |  |  |  |  |  |  |  |  |  |  | 
2 | N=C(N)N/N=C/c1ccc(Cl)c(C(F)(F)F)c1 [AC-099] | partial agonists |  | full agonists |  |  |  |  |  |  |  |  |  |  |  |  | 
3 | N=C(N)N/N=C/c1ccc(-c2ccc(Br)cc2C(F)(F)F)o1 [AC-216] | full agonist | 3308 fold | full agonists | 977 fold | cytotoxic effect | 1160 ± 638 nM | 738 fold |  |  |  |  |  |  |  |  | 
4 | N=C(N)N/N=C/C12CC3CC(CC(C3)C1)C2 [AC-970] | competitive antagonism |  | full agonists | 175 fold | cytotoxic effect |  | 177 fold | 1440 fold | no IP accumulation | 4901 fold | 1.04 ± 0.19 | reversing established mechanical allodynia | 5211 fold |  |  | 
5 | NC(N)=NCCC[C@@H](NC(=O)C(c1ccccc1)c1ccccc1)C(=O)NCc1ccc(O)cc1 [BIBP3226, (R)-N(2)-(diphenylacetyl)-N-[(4-hydroxyphenyl)-methyl]-argininamide, reference compound] | competitive antagonist |  | partial agonist | 137 fold |  |  | 66 fold |  | no IP accumulation |  | 0.89 ± 0.05 |  |  |  |  | 
6 | N=C(N)NCCC[C@H](NC(=O)C12CC3CC(CC(C3)C1)C2)C(=O)N[C@@H](Cc1ccccc1)C(N)=O [RF9, 1-Adamantanecarbonyl-RF-NH2, reference compound] | agonistic activity | 41 fold | agonistic activity | 222 fold |  |  | 277 fold |  |  |  |  |  |  | no effect | ~ 160 fold | inactive
